Data on seven molecules can be found in ChEMBL document CHEMBL1165926, “Synthesis and characterization of potent inhibitors of Trypanosoma cruzi dihydrofolate reductase” (Bioorg Med Chem, 2010).

In experiment [1] the target is T1, Bifunctional dihydrofolate reductase-thymidylate synthase (Trypanosoma cruzi, UniProt Q27793). Briefly: Inhibition of Trypanosoma cruzi DHFR by spectrophotometric assay. The procedure, abridged:
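Recombinant bifunctional T. cruzi DHFR-TS in 50 mM Tris-HCl pH 7.0 with DHF, 100 µM NADPH and 0.5–1.0 µg enzyme; velocity from absorbance at 340 nm over 30 s at 22.6 °C. IC50 from velocities at several inhibitor concentrations for each of three DHF concentrations, then averaged; Ki calculated from IC50. Triplicates, repeated on different days.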

Experiment [2] has as its target T2, Dihydrofolate reductase (Homo sapiens, UniProt P00374).
T2 sequence (P00374 whole entry): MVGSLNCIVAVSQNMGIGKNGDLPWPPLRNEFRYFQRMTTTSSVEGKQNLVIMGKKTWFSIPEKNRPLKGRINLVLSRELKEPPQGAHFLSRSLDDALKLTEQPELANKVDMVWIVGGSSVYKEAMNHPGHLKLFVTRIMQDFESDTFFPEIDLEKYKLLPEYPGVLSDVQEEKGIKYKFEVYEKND
Briefly: Inhibition of human DHFR by spectrophotometric assay.

For experiment [3], the target named is T1, Bifunctional dihydrofolate reductase-thymidylate synthase. Briefly: Inhibition of Trypanosoma cruzi DHFR by Lineweaver-Burke plot. In a few lines: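 Recombinant bifunctional T. cruzi DHFR-TS; 50 mM Tris-HCl pH 7.0 with DHF, 100 µM NADPH and 0.5–1.0 µg enzyme; initial velocity followed at 340 nm for 30 s at 22.6 °C. Velocities taken at five DHF concentrations for each of three inhibitor concentrations; Ki read from Lineweaver–Burk plots.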

SMILES strings stand for the structures.

The term IC50 denotes the concentration that gives 50% inhibition. Low values mean higher potency, high ones lower potency. As a reminder, the Ki is the equilibrium dissociation constant of an inhibitor or competing ligand from its target. The low end stands for higher affinity, the high end for lower affinity.

T1 sequence (Q27793 whole entry): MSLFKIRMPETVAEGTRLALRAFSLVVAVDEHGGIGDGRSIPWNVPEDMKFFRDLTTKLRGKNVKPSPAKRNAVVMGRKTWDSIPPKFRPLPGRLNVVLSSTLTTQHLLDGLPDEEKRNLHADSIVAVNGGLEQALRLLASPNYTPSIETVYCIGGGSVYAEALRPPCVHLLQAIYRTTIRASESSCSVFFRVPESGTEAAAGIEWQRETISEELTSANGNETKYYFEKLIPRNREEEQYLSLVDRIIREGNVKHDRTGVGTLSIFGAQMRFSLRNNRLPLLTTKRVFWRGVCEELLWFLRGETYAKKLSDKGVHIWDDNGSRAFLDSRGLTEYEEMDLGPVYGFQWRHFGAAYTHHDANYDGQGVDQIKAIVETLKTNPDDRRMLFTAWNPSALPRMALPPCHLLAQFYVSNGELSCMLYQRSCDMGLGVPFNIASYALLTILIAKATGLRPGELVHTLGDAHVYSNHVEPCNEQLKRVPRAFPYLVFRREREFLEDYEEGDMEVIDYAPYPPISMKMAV

On to `CCOC(=O)CCCOc1cc(NCc2ccc3nc(N)nc(N)c3c2)ccc1OC`, for which the IC50 in experiment [1] was determined as 23.8 nM; in experiment [2], 68.3 nM. Further, the Ki in experiment [1] is 1.3 nM; in experiment [2], 9.6 nM; in experiment [3], 5.68 nM.

As for `COc1ccc(NCc2ccc3nc(N)nc(N)c3c2)cc1OCCCC(=O)O`, the IC50 in experiment [1] is 61 nM; in experiment [2], 357 nM. The results for the Ki in experiment [1] and in experiment [2] were 3.6 nM and 49.8 nM, respectively.

In experiment [1], `COC(=O)c1ccc(COc2cc(NCc3ccc4nc(N)nc(N)c4c3)ccc2OC)cc1` came in with an IC50 of 57.5 nM and a Ki of 3.3 nM. In experiment [2], this molecule had an IC50 of 175 nM and a Ki of 24.5 nM.

Regarding `CCCN(Cc1ccc2nc(N)nc(N)c2c1)c1ccc(OC)c(OCCCCC(=O)OC)c1`, in experiment [1], 422 nM corresponded to half-maximal inhibition (IC50) and affinity was put at a Ki of 24.9 nM. Further, in experiment [2], half-maximal inhibition (IC50) was put at 1340 nM and the Ki worked out at 188 nM.

Turning to `COC(=O)CCCCOc1cc(NCc2ccc3nc(N)nc(N)c3c2)ccc1OC`, in experiment [1], the IC50 amounted to 27 nM and the Ki was 1.6 nM. In experiment [2], this molecule returned an IC50 of 93.5 nM and a Ki of 13 nM.

Regarding `COc1ccc(NCc2ccc3nc(N)nc(N)c3c2)cc1OC`, the IC50 in experiment [1] was found to be 27.1 nM; in experiment [2] it was 85.5 nM. Moreover, the values for the Ki in experiment [1], in experiment [2] and in experiment [3] were 1.6 nM, 11.8 nM and 4.75 nM, respectively.

`COc1cc(NCc2ccc3nc(N)nc(N)c3c2C)cc(OC)c1OC` [TRIMETREXATE]: in experiment [1], the IC50 is 20.2 nM and the Ki was found to be 6.6 nM.
